Measurements from ChEMBL document CHEMBL4354797, “Novel Pyrazolo[4,3- d]pyrimidine as Potent and Orally Active Inducible Nitric Oxide Synthase (iNOS) Dimerization Inhibitor with Efficacy in Rheumatoid Arthritis Mouse Model” (J Med Chem, 2019).
Calls of active or inactive are those of the source. The rule behind the calls is not given here.

Experiments:
[1] = system: RAW264.7; test: Cytotoxicity against LPS-induced mouse RAW264.7 cells assessed as reduction in cell viability; type: cell-based
[2] = system: RAW264.7; test: Antiinflammatory activity in mouse RAW264.7 cells assessed as inhibition of LPS-induced NO production preincubated for 1 hr followed by LPS addition and measured after 24 hrs by Griess reagent-based assay; type: functional, cell-based
Outline: (§1)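 RAW 264.7 cells pretreated with compound for 1 h, then LPS 1 µg/mL for 24 h. Single-point inhibition at 10 µM. IC50 by regression of inhibition over several concentrations. At least three independent experiments.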

[3] = molecular target: T1, Nitric oxide synthase, inducible (Mus musculus, UniProt P29477); test: Inhibition of iNOS in LPS-stimulated mouse RAW 264.7 cells preincubated for 1 hr followed by LPS-stimulation and measured after 6 hrs by fluorescence based assay
T1 sequence (P29477 whole entry): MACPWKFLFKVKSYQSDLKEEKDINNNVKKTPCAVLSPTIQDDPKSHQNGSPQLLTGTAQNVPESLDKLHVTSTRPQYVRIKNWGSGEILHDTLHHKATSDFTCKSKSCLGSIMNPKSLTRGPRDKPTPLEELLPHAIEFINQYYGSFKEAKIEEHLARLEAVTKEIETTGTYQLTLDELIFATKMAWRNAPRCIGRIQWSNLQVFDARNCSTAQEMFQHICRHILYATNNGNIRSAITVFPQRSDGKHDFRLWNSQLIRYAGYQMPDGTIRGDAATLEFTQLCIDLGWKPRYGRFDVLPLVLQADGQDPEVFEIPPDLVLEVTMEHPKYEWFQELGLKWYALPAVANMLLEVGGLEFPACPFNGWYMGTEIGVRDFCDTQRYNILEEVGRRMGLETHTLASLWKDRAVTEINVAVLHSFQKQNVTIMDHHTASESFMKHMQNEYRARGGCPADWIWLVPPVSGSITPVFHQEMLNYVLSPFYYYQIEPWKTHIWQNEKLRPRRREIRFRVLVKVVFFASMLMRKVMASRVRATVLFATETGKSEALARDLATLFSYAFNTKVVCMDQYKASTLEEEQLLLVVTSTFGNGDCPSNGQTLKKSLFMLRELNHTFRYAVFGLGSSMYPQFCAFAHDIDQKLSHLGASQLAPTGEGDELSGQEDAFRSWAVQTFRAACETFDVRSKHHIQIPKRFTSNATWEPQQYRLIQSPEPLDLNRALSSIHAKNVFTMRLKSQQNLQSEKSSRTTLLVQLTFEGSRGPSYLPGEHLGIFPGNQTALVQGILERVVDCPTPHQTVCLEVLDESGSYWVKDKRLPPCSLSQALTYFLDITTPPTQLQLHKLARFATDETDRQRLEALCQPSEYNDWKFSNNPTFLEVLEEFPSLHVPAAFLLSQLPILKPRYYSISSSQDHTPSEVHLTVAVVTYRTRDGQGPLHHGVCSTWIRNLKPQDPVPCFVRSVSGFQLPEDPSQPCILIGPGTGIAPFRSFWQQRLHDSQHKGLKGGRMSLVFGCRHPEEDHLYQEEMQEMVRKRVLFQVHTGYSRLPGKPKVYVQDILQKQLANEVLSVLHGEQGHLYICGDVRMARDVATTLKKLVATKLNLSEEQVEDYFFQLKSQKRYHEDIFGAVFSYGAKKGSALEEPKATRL
Outline: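 Inhibition calculated relative to LPS-stimulated and unstimulated controls. IC50 obtained by regression of inhibition rates at several concentrations. Indomethacin served as positive control.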

[4] = system: RAW264.7; test: Antiinflammatory activity in mouse RAW264.7 cells assessed as inhibition of LPS-induced NO production at 10 uM preincubated for 1 hr followed by LPS addition and measured after 24 hrs by Griess reagent-based assay relative to control; type: functional; outline: as §1
[5] = system: RAW264.7; test: Cytotoxicity against mouse RAW264.7 cells assessed as reduction in cell viability; type: cell-based
[6] = system: Rattus norvegicus; test: Antiarthritic activity in Sprague-Dawley rat model of arthritis assessed as inhibition of CFA-induced cartilage destruction at 50 mg/kg, ig administered daily for 28 days starting from 14 days post-immunization and measured every 3 days by H and E staining based histopathological analysis; type: functional, organism-based
Outline: (§2)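 Knee joints of adjuvant-arthritic rats were taken after intragastric dosing once daily, days 14–28 post-immunization (test agent 40 or 80 mg/kg; aspirin 50 mg/kg). Sections stained with H&E were scored by microscopy for synovial hyperplasia, inflammatory cell infiltration and bone/cartilage destruction, against normal and untreated arthritic rats.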

[7] = system: Rattus norvegicus; test: Antiarthritic activity in CFA-induced Sprague-Dawley rat arthritic model assessed as inhibition of hind paw swelling at 50 mg/kg, ig administered daily for 28 days starting from 14 days post-immunization and measured on day 30; type: functional, organism-based
Outline: (§3)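 Rat adjuvant-induced arthritis. Test agent given intragastrically once daily from day 14 to 28 after adjuvant immunization (40 or 80 mg/kg). Aspirin 50 mg/kg intragastric was the positive control. Hind paw swelling and arthritis index measured every 3 days, with body weight tracked; day 30 also reported. n=5 per group, mean±s.d., Tukey's test.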

[8] = system: Rattus norvegicus; test: Antiinflammatory activity in CFA-induced Sprague-Dawley rat model of arthritis assessed as reduction in IL-6 level in serum at 50 mg/kg, ig administered daily for 28 days starting from 14 days post-immunization; type: functional, organism-based
Outline: (§4)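 Serum NO, TNF-α, IL-1β and IL-6 measured in adjuvant-arthritic rats given intragastric dosing once daily, days 14–28 after immunization (test agent 40 or 80 mg/kg; aspirin 50 mg/kg), compared with untreated arthritic and normal rats. n=5 per group, mean±s.d.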

[9] = system: Rattus norvegicus; test: Antiarthritic activity in Sprague-Dawley rat model of arthritis assessed as inhibition of CFA-induced inflammatory cell infiltration at 50 mg/kg, ig administered daily for 28 days starting from 14 days post-immunization and measured every 3 days by H and E staining based histopathological analysis; type: functional, organism-based; outline: as §2
[10] = system: Rattus norvegicus; test: Antiinflammatory activity in CFA-induced Sprague-Dawley rat model of arthritis assessed as reduction in IL-1beta level in serum at 50 mg/kg, ig administered daily for 28 days starting from 14 days post-immunization; type: functional, organism-based; outline: as §4
[11] = system: Rattus norvegicus; test: Antiarthritic activity in Sprague-Dawley rat model of arthritis assessed as effect on CFA-induced synovial hyperplasia at 50 mg/kg, ig administered daily for 28 days starting from 14 days post-immunization and measured every 3 days by H and E staining based histopathological analysis; type: functional, organism-based; outline: as §2
[12] = system: Rattus norvegicus; test: Antiinflammatory activity in CFA-induced Sprague-Dawley rat model of arthritis assessed as reduction in NO level in serum at 50 mg/kg, ig administered daily for 28 days starting from 14 days post-immunization; type: functional, organism-based; outline: as §4
[13] = system: Rattus norvegicus; test: Antiinflammatory activity in CFA-induced Sprague-Dawley rat model of arthritis assessed as reduction in TNF-alpha level in serum at 50 mg/kg, ig administered daily for 28 days starting from 14 days post-immunization; type: functional, organism-based; outline: as §4
[14] = system: RAW264.7; test: Inhibition of iNOS expression in LPS-induced mouse RAW264.7 cells at 1 to 4 uM preincubated for 1 hr followed by LPS-stimulation by Western blot analysis; type: functional, cell-based
Outline: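 RAW 264.7 cells pretreated with the indicated compound concentrations for 1 h, then LPS 1 µg/mL for 24 h. iNOS protein assessed by Western blot on 8% SDS-PAGE, with β-actin as loading control. At least three independent experiments, each in duplicate.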

[15] = system: Rattus norvegicus; test: Antiarthritic activity in Sprague-Dawley rat model of arthritis assessed as inhibition of CFA-induced cartilage destruction at 80 mg/kg, ig administered daily for 28 days starting from 14 days post-immunization and measured every 3 days by H and E staining based histopathological analysis; type: functional, organism-based; outline: as §2
[16] = system: Rattus norvegicus; test: Antiinflammatory activity in ig dosed CFA-induced Sprague-Dawley rat model of arthritis assessed as reduction in TNF-alpha level in serum administered daily for 28 days starting from 14 days post-immunization; type: functional, organism-based; outline: as §4
[17] = system: Rattus norvegicus; test: Antiarthritic activity in Sprague-Dawley rat model of arthritis assessed as decrease in CFA-induced synovial hyperplasia at 40 and 80 mg/kg, ig administered daily for 28 days starting from 14 days post-immunization and measured every 3 days by H and E staining based histopathological analysis; type: functional, organism-based; outline: as §2
[18] = molecular target: T2, Nitric oxide synthase, inducible (Mus musculus) (UniProt P29477); test: Inhibition of iNOS dimerization in LPS-induced mouse RAW264.7 cells at 1 to 4 uM preincubated for 1 hr followed by LPS-stimulation and measured after 24 hrs by immunoblot analysis; type: cell-based
T2 sequence (whole entry): T1 sequence (P29477 whole entry)

[19] = molecular target: T2, Nitric oxide synthase, inducible (Mus musculus); test: Potency index, ratio of indomethacin IC50 to compound IC50 for inhibition of iNOS in LPS-stimulated mouse RAW264.7 cells; type: cell-based
[20] = system: Rattus norvegicus; test: Antiarthritic activity in Sprague-Dawley rat model of arthritis assessed as inhibition of CFA-induced inflammatory cell infiltration at 40 and 80 mg/kg, ig administered daily for 28 days starting from 14 days post-immunization and measured every 3 days by H and E staining based histopathological analysis; type: functional, organism-based; outline: as §2
[21] = system: Rattus norvegicus; test: Antiinflammatory activity in ig dosed CFA-induced Sprague-Dawley rat model of arthritis assessed as reduction in IL-6 level in serum administered daily for 28 days starting from 14 days post-immunization; type: functional, organism-based; outline: as §4
[22] = system: Rattus norvegicus; test: Antiinflammatory activity in ig dosed CFA-induced Sprague-Dawley rat model of arthritis assessed as reduction in IL-1beta level in serum administered daily for 28 days starting from 14 days post-immunization; type: functional, organism-based; outline: as §4
[23] = system: Rattus norvegicus; test: Antiarthritic activity in CFA-induced Sprague-Dawley rat arthritic model assessed as inhibition of hind paw swelling at 40 mg/kg, ig administered daily for 28 days starting from 14 days post-immunization and measured on day 30; type: functional, organism-based; outline: as §3
[24] = Toxicity in Sprague-Dawley rat model of CFA-induced arthritis assessed as reduction in body weight loss at 40 to 80 mg/kg, ig administered daily for 28 days starting from 14 days post-immunization and measured on day 30; type: organism-based; conditions: in vivo, po; outline: as §3
[25] = system: Rattus norvegicus; test: Antiinflammatory activity in ig dosed CFA-induced Sprague-Dawley rat model of arthritis assessed as reduction in NO level in serum administered daily for 28 days starting from 14 days post-immunization; type: functional, organism-based; outline: as §4
[26] = Mus musculus, RAW264.7, read-out: IC50

Structure (SMILES) | IC50 [1] | IC50 [2, 26] | IC50 ([3]; read-out: IC50) | inhibition at 10 µM [4] | IC50 [5] | other results
CCCc1nn(C)c2c(NCC(C)C)nc(/C=C/c3ccccc3)nc12 | > 50 µM | 22.1 µM | 5.31 µM | 33.3% | > 50 µM | 
CCCc1nn(C)c2c(N3CCC(O)CC3)nc(/C=C/c3cc(OC)c(OC)c(OC)c3)nc12 | > 50 µM | 13.7 µM | 5.23 µM | 45.3% | > 50 µM | 
CCCc1nn(C)c2c(NC(C)C)nc(-c3cc(OC)c(OC)c(OC)c3)nc12 | > 50 µM | 10.8 µM | 7.26 µM | 51.9% | > 50 µM | 
CC(=O)Oc1ccccc1C(=O)O |  |  |  |  |  | Activity [6]: Active; Activity [7]: Active; Activity [8]: Active; Activity [9]: Active; Activity [10]: Active; Activity [11]: Active; Activity [12]: Active; Activity [13]: Active
CCCc1nn(C)c2c(NCCc3ccc(Cl)cc3)nc(/C=C/c3ccco3)nc12 | > 50 µM | 6.04 µM | 2.6 µM | 79.2% | > 50 µM | 
COc1ccc2c(c1)c(CC(=O)O)c(C)n2C(=O)c1ccc(Cl)cc1 [INDOMETHACIN] | > 50 µM |  | 24.9 µM | 59.2% | > 50 µM | 
CCCc1nn(C)c2c(Nc3ccccc3)nc(/C=C/c3ccccc3)nc12 | > 50 µM |  |  | 4.9% | > 50 µM | IC50 ([2]; raw264.7): Not Active; IC50 [3]: Not Active
CCCc1nn(C)c2c(NC(C)C)nc(/C=C/c3cc(OC)c(OC)c(OC)c3)nc12 | > 50 µM | 3.17 µM | 1.12 µM | 90.4% | > 50 µM | inhibition [14]: inactive; Activity [15]: Active; Activity [16]: Dose-dependent effect; Activity [17]: Active; inhibition [18]: Active; Ratio IC50 [19]: 22; Activity [20]: Active; Activity [21]: Dose-dependent effect; Activity [22]: Dose-dependent effect; inhibition [23]: Active; Activity [24]: Non-Toxic; Activity [25]: Dose-dependent effect
CCCc1nn(C)c2c(NC(C)C)nc(/C=C/c3ccccc3)nc12 | > 50 µM | 12.2 µM | 8.46 µM | 53.9% | > 50 µM | 
CCCc1nn(C)c2c(Nc3ccc(C(=O)O)cc3)nc(-c3cc(OC)c(OC)c(OC)c3)nc12 | > 50 µM | 15.8 µM | 10.2 µM | 44.9% | > 50 µM | 
CCCc1nn(C)c2c(NCc3ccc(Cl)cc3)nc(/C=C/c3ccco3)nc12 | > 50 µM | 9.26 µM | 4.25 µM | 56.4% | > 50 µM | 
CCCc1nn(C)c2c(N3CCCC3)nc(-c3cc(OC)c(OC)c(OC)c3)nc12 | > 50 µM |  |  | 3.1% | > 50 µM | IC50 ([2]; raw264.7): Not Active; IC50 [3]: Not Active
CCCc1nn(C)c2c(N3CCN(CC)CC3)nc(/C=C/c3cc(OC)c(OC)c(OC)c3)nc12 |  |  |  | 28.3% |  | 
